Numbered stars: 1 amine (or outer) side, 2 acyl side, 3 side chain; on linkers, the order of the positions; unused ones are H or OH. Bridge positions count the residues as written; N and C are the ends. Square brackets hold non-standard residues; d marks the D form. Peptide text beside a SMILES is read from it. * marks the point of attachment. hTyr(3S-OH,4S-OH,3'-OSO3H) = N[C@H](C(=O)O)[C@H](O)[C@@H](O)c1ccc(O)c(OS(=O)(=O)O)c1; Orn(4R-OH,5R-OH) = O=C([C@H](C[C@@H](O)[C@@H](O)N[*:3])N[*:1])[*:2]; Pro(3S-OH,4S-Me) = C[C@H]1CN[C@H](C(=O)O)[C@H]1O; X1 = CCCCCOc1ccc(-c2cc(-c3ccc(C(=O)*)cc3)no2)cc1; Gln(3R-OH) = NC(=O)C[C@@H](O)[C@H](N)C(=O)O; Hyp = O=C(O)[C@@H]1C[C@@H](O)CN1
Columns and labels:
[1] = Elimination half life in lung transplant recipient invasive aspergillosis patient at 150 mg, iv QD for 4 consecutive days by HPLC; type: ADME, organism-based; details: human, in vivo, read-out: beta t1/2 (converted)
In short: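 Plasma micafungin was measured by HPLC after a 150-mg IV dose in lung transplant recipients. The terminal-phase half-life was derived by model-independent (noncompartmental) analysis of plasma concentrations.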

[2] = Clearance in lung transplant recipient invasive aspergillosis patient at 150 mg, iv QD for 4 consecutive days by HPLC; type: ADME, organism-based; details: human, in vivo
[3] = Volume of distribution in lung transplant recipient invasive aspergillosis patient at 150 mg, iv QD for 4 consecutive days by HPLC; type: ADME, organism-based; details: human, in vivo
[4] = Ratio of fCmax in lung transplant recipient invasive aspergillosis patient plasma to MIC90 for Aspergillus fumigatus; type: functional
[5] = Ratio of Cmax in lung transplant recipient invasive aspergillosis patient epithelial lining fluid to MIC90 for Aspergillus fumigatus; type: functional
[6] = Ratio of Cmax in lung transplant recipient invasive aspergillosis patient alveolar cell to MIC90 for Aspergillus fumigatus; type: functional, Pneumocyte
[7] = Ratio of AUC (0 to 24 hrs) in lung transplant recipient invasive aspergillosis patient plasma to MIC90 for Aspergillus fumigatus; type: functional
[8] = Ratio of AUC (0 to 24 hrs) in lung transplant recipient invasive aspergillosis patient epithelial lining fluid to MIC90 for Aspergillus fumigatus; type: functional
[9] = Ratio of AUC (0 to 24 hrs) in lung transplant recipient invasive aspergillosis patient alveolar cell to MIC90 for Aspergillus fumigatus; type: functional, Pneumocyte
[10] = Drug level in epithelial lining fluid of lung transplant recipient invasive aspergillosis patient at 150 mg, iv QD for 4 consecutive days measured after 5 hrs post last dose by HPLC; type: ADME, organism-based; details: human, read-out: Drug uptake
In short: (§1)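 150-mg IV micafungin, then bronchoscopy with BAL (20-ml saline aliquots) at the stated time after the dose. Blood was drawn in heparin at the same time. The BAL fluid was spun at 400 × g for 5 min at 4°C; supernatant and cell pellet were frozen at −80°C. Micafungin was measured by solid-phase extraction and C8 HPLC with UV detection at 271.5 nm, using anidulafungin as internal standard.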

[11] = Drug level in lung transplant recipient invasive aspergillosis patient plasma at 150 mg, iv QD for 4 consecutive days measured after 5 hrs post last dose by HPLC; type: ADME, organism-based; details: human, read-out: Drug uptake; in short: as §1
[12] = Drug level in alveolar cells of lung transplant recipient invasive aspergillosis patient at 150 mg, iv QD for 4 consecutive days measured after 5 hrs post last dose by HPLC; type: ADME, organism-based, Pneumocyte; details: human, read-out: Drug uptake; in short: as §1
Homo sapiens [13] = experiment: Hepatotoxicity in lung transplant recipient invasive aspergillosis patient assessed as serum creatinine level at 150 mg, iv QD for 4 consecutive days measured post last dose; type: toxicity, organism-based; details: in vivo
In short: (§2)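 Serum creatinine, AST, ALT and total bilirubin were recorded from routine clinical laboratory tests before enrolment and again after BAL, at a mean of 10.7 days after infusion.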

Homo sapiens [14] = experiment: Hepatotoxicity in lung transplant recipient invasive aspergillosis patient assessed as serum AST level at 150 mg, iv QD for 4 consecutive days measured post last dose; type: toxicity, organism-based; details: in vivo; in short: as §2
Homo sapiens [15] = experiment: Hepatotoxicity in lung transplant recipient invasive aspergillosis patient assessed as total bilirubin level at 150 mg, iv QD for 4 consecutive days measured post last dose; type: toxicity, organism-based; details: in vivo; in short: as §2
[16] = AUC (0 to 24 hrs) in lung transplant recipient invasive aspergillosis patient plasma at 150 mg, iv administered as single dose; type: ADME, organism-based; set-up: dose 150 mg, time < 24 hr, route intravenous; details: human
In short: (§3)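 Single 150-mg IV dose in adult lung transplant recipients. Plasma, ELF (epithelial lining fluid) and alveolar cell concentrations were measured by HPLC at the time of bronchoscopy. AUC0-24 came from a population model: a linear four-compartment model fit to all compartments, with the plasma two-compartment model used for the plasma profile.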

[17] = AUC (0 to 24 hrs) in epithelial lining fluid of lung transplant recipient invasive aspergillosis patient plasma at 150 mg, iv administered as single dose; type: ADME, organism-based; set-up: time < 24 hr, dose 150 mg, route intravenous; details: human; in short: as §3
[18] = AUC (0 to 24 hrs) in alveolar cell of lung transplant recipient invasive aspergillosis patient plasma at 150 mg, iv administered as single dose; type: ADME, organism-based, Pneumocyte; set-up: time < 24 hr, dose 150 mg, route intravenous; details: human, alveolar cells; in short: as §3
[19] = Ratio of total Cmax to MIC90 in lung transplant recipient invasive aspergillosis patient infected with Aspergillus fumigatus; type: functional
[20] = Drug level in lung transplant recipient invasive aspergillosis patient plasma at 150 mg, iv QD for 4 consecutive days measured after 3 hrs post last dose by HPLC; type: ADME, organism-based; details: human, read-out: Drug uptake; in short: as §1
[21] = Drug level in lung transplant recipient invasive aspergillosis patient plasma at 150 mg, iv measured after 5 hrs post last dose by HPLC; details: human, read-out: Drug uptake
Homo sapiens [22] = experiment: Hepatotoxicity in lung transplant recipient invasive aspergillosis patient assessed as serum ALT level at 150 mg, iv measured post last dose; details: in vivo
[23] = Drug level in alveolar cells of lung transplant recipient invasive aspergillosis patient at 150 mg, iv single dose measured after 5 hrs post dose by HPLC; details: human, read-out: Drug uptake
[24] = Drug level in epithelial lining fluid of lung transplant recipient invasive aspergillosis patient at 150 mg, iv single dose measured after 5 hrs post dose by HPLC; details: human, read-out: Drug uptake
[25] = Ratio of drug level in alveolar cell to plasma of lung transplant recipient invasive aspergillosis patient at 150 mg, iv single dose measured after 5 hrs post dose; details: human, alveolar cells / plasma
[26] = Ratio of drug level in epithelial lining fluid to plasma in lung transplant recipient invasive aspergillosis patient at 150 mg, iv measured after 5 hrs post last dose; details: human

Question: With `CCCCCOc1ccc(-c2cc(-c3ccc(C(=O)N[C@H]4C[C@@H](O)[C@@H](O)NC(=O)[C@@H]5[C@@H](O)[C@@H](C)CN5C(=O)[C@H]([C@H](O)CC(N)=O)NC(=O)[C@H]([C@H](O)[C@@H](O)c5ccc(O)c(OS(=O)(=O)O)c5)NC(=O)[C@@H]5C[C@@H](O)CN5C(=O)[C@H]([C@@H](C)O)NC4=O)cc3)no2)cc1` [MICAFUNGIN] (X1-[Orn(4R-OH,5R-OH)]T[Hyp][hTyr(3S-OH,4S-OH,3'-OSO3H)][Gln(3R-OH)][Pro(3S-OH,4S-Me)]; lactam 1-C) as the molecule, how does the half-life [1] read?
Answer: 12.1 h

Question: And the clearance [2]?
Answer: 21.8 mL/min

Question: What about the Vd [3] of the same molecule?
Answer: 17.6 L

Question: And the Ratio [4]?
Answer: 3.2

Question: What about the Ratio [5] of the same molecule?
Answer: 88.5

Question: What about the Ratio [6] of the same molecule?
Answer: 1115

Question: What about the Ratio [7] of the same molecule?
Answer: 5077

Question: What about the Ratio [8] of the same molecule?
Answer: 923.1

Question: And the Ratio [9]?
Answer: 13340

Question: And the concentration at 5 h [10]?
Answer: 690 ng/mL

Question: What about the concentration at 5 h [11] of the same molecule?
Answer: 5380 ng/mL

Question: What about the concentration at 5 h [12] of the same molecule?
Answer: 53300 ng/mL

Question: What about the Activity (Homo sapiens [13]) of the same molecule?
Answer: 1.11 mg/dL

Question: What about the Activity (Homo sapiens [14]) of the same molecule?
Answer: 28.6 IU/L

Question: And the Activity (Homo sapiens [15])?
Answer: 0.74 mg/dL

Question: What about the AUC(0-t) at 24 h [16] of the same molecule?
Answer: 79200 ng·h/mL

Question: And the AUC(0-t) at 24 h [17]?
Answer: 14400 ng·h/mL

Question: And the AUC(0-t) at 24 h [18]?
Answer: 208000 ng·h/mL

Question: And the Ratio [19]?
Answer: 316

Question: And the concentration at 3 h [20]?
Answer: 4930 ng/mL

Question: And the concentration at 5 h [21]?
Answer: 4810 ng/mL

Question: And the Activity (Homo sapiens [22])?
Answer: 41.6 IU/L

Question: What about the concentration at 5 h [23] of the same molecule?
Answer: 2840 ng/mL

Question: And the concentration at 5 h [24]?
Answer: 710 ng/mL

Question: And the Kp at 5 h [25]?
Answer: 0.61

Question: And the Kp at 5 h [26]?
Answer: 0.15
